Reference: ChEMBL document CHEMBL1149272, “Catecholic flavonoids acting as telomerase inhibitors” (J Med Chem, 2004)
Calls of active or inactive are those of the source. The rule behind the calls is not given here.

What follows are compounds tested against T1, Telomerase reverse transcriptase (Homo sapiens, UniProt O14746) (assay: Inhibition of human telomerase from HEK293 cell extracts by Flash-Plate assay). Settings: not given.
T1 sequence (O14746 whole entry): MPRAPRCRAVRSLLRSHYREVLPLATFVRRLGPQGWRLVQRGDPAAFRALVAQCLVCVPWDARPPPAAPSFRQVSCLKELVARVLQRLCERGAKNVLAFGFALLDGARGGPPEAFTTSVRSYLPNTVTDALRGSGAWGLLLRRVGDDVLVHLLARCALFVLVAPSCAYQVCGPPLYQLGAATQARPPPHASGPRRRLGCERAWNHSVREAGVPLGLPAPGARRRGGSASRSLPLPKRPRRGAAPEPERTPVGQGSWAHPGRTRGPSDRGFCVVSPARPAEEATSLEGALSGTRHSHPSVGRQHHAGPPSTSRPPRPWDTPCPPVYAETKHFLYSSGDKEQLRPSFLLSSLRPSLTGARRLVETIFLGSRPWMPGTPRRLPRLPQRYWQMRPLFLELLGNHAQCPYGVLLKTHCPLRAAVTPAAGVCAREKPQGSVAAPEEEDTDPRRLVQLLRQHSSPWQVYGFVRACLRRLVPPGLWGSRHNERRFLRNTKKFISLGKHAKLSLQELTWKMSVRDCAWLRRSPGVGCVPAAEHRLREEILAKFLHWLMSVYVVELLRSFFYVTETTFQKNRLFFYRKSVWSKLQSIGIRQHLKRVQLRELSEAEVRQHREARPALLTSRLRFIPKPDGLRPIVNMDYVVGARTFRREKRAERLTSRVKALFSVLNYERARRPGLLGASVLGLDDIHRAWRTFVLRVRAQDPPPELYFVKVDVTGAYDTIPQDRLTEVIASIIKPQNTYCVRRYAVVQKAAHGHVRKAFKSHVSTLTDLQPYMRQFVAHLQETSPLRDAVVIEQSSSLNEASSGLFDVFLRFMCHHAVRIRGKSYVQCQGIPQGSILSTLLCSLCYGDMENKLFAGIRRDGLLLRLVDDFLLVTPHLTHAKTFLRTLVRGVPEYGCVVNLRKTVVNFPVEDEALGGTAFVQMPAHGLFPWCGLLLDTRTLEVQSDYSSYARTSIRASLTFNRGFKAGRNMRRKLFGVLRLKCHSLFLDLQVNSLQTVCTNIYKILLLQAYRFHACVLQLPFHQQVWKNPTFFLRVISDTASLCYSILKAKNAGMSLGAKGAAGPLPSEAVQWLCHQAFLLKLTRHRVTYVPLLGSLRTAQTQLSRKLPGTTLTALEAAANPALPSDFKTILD
Assay type: cell-free
How it was run: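 Affinity-enriched telomerase extract from HEK293 cells overexpressing telomerase, adjusted to 5 fmol dNTP incorporation min-1 µL-1, in buffer with 50 mM Tris-acetate pH 8.5, 150 mM K acetate, 1 mM MgCl2, 1 mM EGTA. Buffer also held 10 µM dATP, 20 µM dGTP, 120 µM TTP and 500 nM 5'-biotinylated primer. Compounds in DMSO at 0.01-10 µM; 2 h at 37 °C. Elongated primer hybridized to a 33P-labeled complementary probe, captured on streptavidin Flash-Plate; IC50 from radioactivity.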
`O=C(/C=C/c1ccc(O)c(O)c1)c1ccc(O)c(O)c1` showed an IC50 of 1.7 µM. For `COc1ccc(-c2cc(=O)c3ccc(O)c(O)c3o2)cc1O`, the IC50 was 11 µM. `COc1ccc2c(=O)cc(-c3ccc4[nH]c(C)nc4c3)oc2c1OC` showed an IC50 of 22.1 µM. `O=c1cc(-c2ccc(O)c(O)c2)oc2ccccc12` was tested, and the IC50 was > 40 µM. `COc1ccc2c(=O)cc(-c3ccc(O)c(O)c3)oc2c1OC` was tested, and the IC50 was > 40 µM. `O=C(/C=C/c1ccc(O)c(O)c1)c1ccc(O)c(O)c1O` was tested, and the IC50 was 6 µM. `O=c1cc(-c2ccc(O)c(O)c2)oc2c(O)c(O)ccc12` showed an IC50 of 0.2 µM. With `O=c1cc(-c2ccc(O)c(O)c2)oc2cc(O)ccc12` the IC50 was > 40 µM. For `COc1ccc(-c2cc(=O)c3ccc(O)c(O)c3o2)cc1OC`, the IC50 was 11.7 µM. With `O=c1cc(-c2ccc3[nH]cnc3c2)oc2c(O)c(O)ccc12` the IC50 was 4 µM. With `O=c1cc(-c2ccc(O)c(O)c2)oc2c(O)cccc12` the IC50 was > 40 µM. For `O=c1cc(-c2ccc(O)c(O)c2)oc2c(O)c(O)c(Cl)cc12`, the IC50 was 0.82 µM. `O=c1[nH]c2ccc(-c3cc(=O)c4ccc(O)c(O)c4o3)cc2[nH]c1=O` was tested, and the IC50 was > 40 µM. In the case of `O=c1cc(-c2ccccc2)oc2c(O)c(O)ccc12` [7,8-DIHYDROXYFLAVONE], the IC50 is reported as 36 µM. In the case of `COc1ccc2c(=O)cc(-c3ccc4[nH]c(=O)c(=O)[nH]c4c3)oc2c1OC`, the IC50 is reported as > 40 µM. In the case of `Cc1nc2cc(-c3cc(=O)c4ccc(O)c(O)c4o3)ccc2[nH]1`, the IC50 is reported as > 40 µM. For `O=c1[nH]c2ccc(-c3cc(=O)c4ccc(O)c(O)c4o3)cc2[nH]1`, the IC50 was 1.2 µM. `COc1ccc2c(=O)cc(-c3ccc4[nH]c(CCCN(C)C)nc4c3)oc2c1OC` gave an IC50 of 0.47 µM. `O=c1cc(-c2cccc(O)c2)oc2c(O)c(O)ccc12` showed an IC50 of 50 µM.

The compounds below were run against DNA-directed RNA polymerase (Enterobacteria phage T3) (UniProt P07659) (assay: Inhibition of T3 RNA polymerase up to 2 uM). Settings: not given.
Chain of DNA-directed RNA polymerase (Enterobacteria phage T3) (P07659 whole entry): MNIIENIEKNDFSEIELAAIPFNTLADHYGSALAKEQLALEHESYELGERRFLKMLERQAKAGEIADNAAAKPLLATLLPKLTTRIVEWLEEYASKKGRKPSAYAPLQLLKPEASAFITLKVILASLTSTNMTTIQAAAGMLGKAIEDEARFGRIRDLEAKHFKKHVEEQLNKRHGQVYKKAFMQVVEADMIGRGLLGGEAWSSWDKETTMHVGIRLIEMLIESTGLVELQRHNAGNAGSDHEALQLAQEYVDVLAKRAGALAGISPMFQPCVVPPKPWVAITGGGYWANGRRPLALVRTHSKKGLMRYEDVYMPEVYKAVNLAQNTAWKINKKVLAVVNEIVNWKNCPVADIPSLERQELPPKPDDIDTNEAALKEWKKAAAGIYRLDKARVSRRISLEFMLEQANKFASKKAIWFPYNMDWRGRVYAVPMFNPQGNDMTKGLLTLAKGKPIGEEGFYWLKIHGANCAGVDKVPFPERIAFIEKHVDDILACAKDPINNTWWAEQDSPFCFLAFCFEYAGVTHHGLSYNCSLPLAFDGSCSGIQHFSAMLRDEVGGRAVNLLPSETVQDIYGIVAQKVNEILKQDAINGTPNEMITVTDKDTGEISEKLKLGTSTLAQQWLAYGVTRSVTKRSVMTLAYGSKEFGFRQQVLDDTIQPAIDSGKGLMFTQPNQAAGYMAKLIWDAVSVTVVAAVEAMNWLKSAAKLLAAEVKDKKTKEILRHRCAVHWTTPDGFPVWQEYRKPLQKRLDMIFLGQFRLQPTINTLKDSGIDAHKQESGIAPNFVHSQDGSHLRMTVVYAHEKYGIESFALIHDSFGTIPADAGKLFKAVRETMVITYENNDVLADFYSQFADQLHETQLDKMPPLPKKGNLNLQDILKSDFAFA
For `O=c1cc(-c2ccc(O)c(O)c2)oc2c(O)c(O)ccc12`, the Activity was “inactive”.

These compounds were tested against T1, Telomerase reverse transcriptase. Settings: 1 uM.
Compound `O=c1cc(-c2ccc(O)c(O)c2)oc2c(O)c(O)ccc12` has an inhibition of 50%.

These compounds were tested against T1, Telomerase reverse transcriptase. Settings: A-431, 1 uM.
Work on `O=c1cc(-c2ccc(O)c(O)c2)oc2c(O)c(O)ccc12` yielded an inhibition of 50%.
